Laboratory results reported in ChEMBL document CHEMBL5247578, “Effective synthesis of benzimidazoles-imidazo[1,2-a]pyrazine conjugates: A comparative study of mono-and bis-benzimidazoles for antitumor activity” (Eur J Med Chem, 2019).

Experiments:
SK-MEL-5 = experiment: Growth inhibition against human SK-MEL-5 cells assessed as total growth inhibitory concentration incubated for 48 hrs by sulforhodamine B assay; format: functional
HCT-15 [1] = experiment: Antiproliferative activity against human HCT-15 cells assessed as cell growth at 0.0000001 M incubated for 48 hrs by SRB assay relative to control; format: functional; conditions: dose 100 nM, read-out: Activity
Procedure, shortened: (§1)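 NCI-60 five-dose screen (10^-4 to 10^-8 M). Cells grown in RPMI 1640 with 5% FBS and 2 mM L-glutamine, plated at 5,000-40,000 cells/well and preincubated 24 h. Drug given from DMSO stock, then 48 h at 37 °C, 5% CO2. For adherent lines, cells fixed with cold TCA, SRB-stained and read at 515 nm. Percent growth taken against time-zero and untreated control.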

NCI-H460 [2] = experiment: Antiproliferative activity against human NCI-H460 cells assessed as cell growth inhibition by measuring lethal concentration incubated for 48 hrs by sulforhodamine B assay; format: functional; conditions: read-out: LC50 (the source's name)
HCC 2998 = experiment: Antiproliferative activity against human HCC 2998 cells assessed as cell growth at 0.000001 M incubated for 48 hrs by SRB assay relative to control; format: functional; conditions: read-out: Activity; procedure, shortened: as §1
RPMI-8226 = experiment: Antiproliferative activity against human RPMI-8226 cells assessed as cell growth inhibition by measuring lethal concentration incubated for 48 hrs by sulforhodamine B assay; format: functional; conditions: read-out: LC50 (the source's name)
MDA-MB-231 = experiment: Antiproliferative activity against human MDA-MB-231 cells assessed as cell growth at 0.0000001 M incubated for 48 hrs by SRB assay relative to control; format: functional; conditions: dose 100 nM, read-out: Activity
ACHN [3] = experiment: Growth inhibition against human ACHN cells assessed as total growth inhibitory concentration incubated for 48 hrs by sulforhodamine B assay; format: functional
BT-549 = experiment: Antiproliferative activity against human BT-549 cells assessed as cell growth at 0.0001 M incubated for 48 hrs by SRB assay relative to control; format: functional; conditions: read-out: Activity
Procedure, shortened: (§2)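 NCI-60 five-dose screen over 10^-4–10^-8 M (10-fold dilutions). Cells grown in RPMI 1640 with 5% FBS and 2 mM L-glutamine, seeded at 5,000–40,000 cells/well and preincubated 24 h. Drug from DMSO stock, 48 h at 37 °C, 5% CO2. Adherent cells TCA-fixed and stained with 0.4% SRB; A515 read. Percent growth = (Ti−Tz)/(C−Tz)×100, or (Ti−Tz)/Tz×100 when Ti<Tz.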

SR = experiment: Antiproliferative activity against human SR cells assessed as cell growth at 0.000001 M incubated for 48 hrs by SRB assay relative to control; format: functional; conditions: read-out: Activity
NCI-H460 [4] = experiment: Antiproliferative activity against human NCI-H460 cells assessed as cell growth at 0.00000001 M incubated for 48 hrs by SRB assay relative to control; format: functional; conditions: dose 10 nM, read-out: Activity
KM12 [5] = experiment: Antiproliferative activity against human KM12 cells assessed as cell growth inhibition by measuring lethal concentration incubated for 48 hrs by sulforhodamine B assay; format: functional; conditions: read-out: LC50 (the source's name)
ACHN [6] = experiment: Antiproliferative activity against human ACHN cells assessed as cell growth at 0.0001 M incubated for 48 hrs by SRB assay relative to control; format: functional; conditions: read-out: Activity; procedure, shortened: as §2
SW-620 = experiment: Antiproliferative activity against human SW620 cells assessed as cell growth at 0.0001 M incubated for 48 hrs by SRB assay relative to control; format: functional; conditions: read-out: Activity
NCI-H226 = experiment: Antiproliferative activity against human NCI-H226 cells assessed as cell growth at 0.00000001 M incubated for 48 hrs by SRB assay relative to control; format: functional; conditions: dose 10 nM, read-out: Activity
HL-60 [7] = experiment: Antiproliferative activity against human HL-60 cells assessed as cell growth at 0.00001 M incubated for 48 hrs by SRB assay relative to control; format: functional; conditions: read-out: Activity; procedure, shortened: as §1
NCI-H322M = experiment: Antiproliferative activity against human NCI-H322M cells assessed as cell growth at 0.0000001 M incubated for 48 hrs by SRB assay relative to control; format: functional; conditions: dose 100 nM, read-out: Activity
HL-60 [8] = experiment: Antiproliferative activity against human HL-60 cells assessed as cell growth at 0.00000001 M incubated for 48 hrs by SRB assay relative to control; format: functional; conditions: dose 10 nM, read-out: Activity; procedure, shortened: as §1
SN12C = experiment: Antiproliferative activity against human SN12C cells assessed as cell growth at 0.00000001 M incubated for 48 hrs by SRB assay relative to control; format: functional; conditions: dose 10 nM, read-out: Activity
KM12 [9] = experiment: Antiproliferative activity against human KM12 cells assessed as cell growth at 0.00000001 M incubated for 48 hrs by SRB assay relative to control; format: functional; conditions: dose 10 nM, read-out: Activity
SF-539 = experiment: Antiproliferative activity against human SF-539 cells assessed as cell growth at 0.0001 M incubated for 48 hrs by SRB assay relative to control; format: functional; conditions: read-out: Activity
KM12 [10] = experiment: Growth inhibition against human KM12 cells assessed as total growth inhibitory concentration incubated for 48 hrs by sulforhodamine B assay; format: functional
CCRF-CEM = experiment: Growth inhibition against human CCRF-CEM cells incubated for 48 hrs by sulforhodamine B assay; format: functional
OVCAR-3 = experiment: Antiproliferative activity against human OVCAR-3 cells assessed as cell growth inhibition by measuring lethal concentration incubated for 48 hrs by sulforhodamine B assay; format: functional; conditions: read-out: LC50 (the source's name)
UO-31 = experiment: Growth inhibition against human UO-31 cells assessed as total growth inhibitory concentration incubated for 48 hrs by sulforhodamine B assay; format: functional
Calf thymus DNA = experiment: Displacement of ethidium bromide from calf thymus DNA assessed as Stern-Volmer quenching constant upto 85 uM by fluorescence based spectroscopic analysis; format: nucleic-acid assay; conditions: Bos taurus
HL-60 [11] = experiment: Antiproliferative activity against human HL-60 cells assessed as cell growth at 0.0000001 M incubated for 48 hrs by SRB assay relative to control; format: functional; conditions: dose 100 nM, read-out: Activity; procedure, shortened: as §1
HCT-15 [12] = experiment: Antiproliferative activity against human HCT-15 cells assessed as cell growth inhibition by measuring lethal concentration incubated for 48 hrs by sulforhodamine B assay; format: functional; conditions: read-out: LC50 (the source's name)
786-0 = experiment: Antiproliferative activity against human 786-0 cells assessed as cell growth at 0.00001 M incubated for 48 hrs by SRB assay relative to control; format: functional; conditions: read-out: Activity; procedure, shortened: as §2
HL-60 [13] = experiment: Growth inhibition against human HL-60 cells assessed as total growth inhibitory concentration incubated for 48 hrs by sulforhodamine B assay; format: functional
SK-OV-3 = experiment: Antiproliferative activity against human SK-OV-3 cells assessed as cell growth at 0.000001 M incubated for 48 hrs by SRB assay relative to control; format: functional; conditions: read-out: Activity
LOX IMVI = experiment: Antiproliferative activity against human LOX IMVI cells assessed as cell growth at 0.0000001 M incubated for 48 hrs by SRB assay relative to control; format: functional; conditions: dose 100 nM, read-out: Activity
CAKI-1 = experiment: Antiproliferative activity against human CAKI-1 cells assessed as cell growth at 0.000001 M incubated for 48 hrs by SRB assay relative to control; format: functional; conditions: read-out: Activity; procedure, shortened: as §2
Malme-3M = experiment: Antiproliferative activity against human Malme-3M cells assessed as cell growth at 0.00000001 M incubated for 48 hrs by SRB assay relative to control; format: functional; conditions: dose 10 nM, read-out: Activity
SK-MEL-2 = experiment: Antiproliferative activity against human SK-MEL-2 cells assessed as cell growth at 0.0001 M incubated for 48 hrs by SRB assay relative to control; format: functional; conditions: read-out: Activity
M14 = experiment: Antiproliferative activity against human M14 cells assessed as cell growth at 0.0001 M incubated for 48 hrs by SRB assay relative to control; format: functional; conditions: read-out: Activity

SMILES	TGI (SK-MEL-5)	growth at 0.1 µM (HCT-15 [1])	CC50 (NCI-H460 [2])	growth at 1 µM (HCC 2998)	CC50 (RPMI-8226)	growth at 0.1 µM (MDA-MB-231)	TGI (ACHN [3])	growth at 100 µM (BT-549)	growth at 1 µM (SR)	growth at 0.01 µM (NCI-H460 [4])	CC50 (KM12 [5])	growth at 100 µM (ACHN [6])	growth at 100 µM (SW-620)	growth at 0.01 µM (NCI-H226)	growth at 10 µM (HL-60 [7])	growth at 0.1 µM (NCI-H322M)	growth at 0.01 µM (HL-60 [8])	growth at 0.01 µM (SN12C)	growth at 0.01 µM (KM12 [9])	growth at 100 µM (SF-539)	other results
c1ccc(Cn2cnc3ccc(-c4nc(-c5ccc6c(c5)ncn6C5CCCCC5)cn5ccnc45)cc32)cc1	2.96 µM	96%	> 100 µM	105%	> 100 µM	98%	> 100 µM	-68%	63%	103%	> 100 µM	23%	7%	103%	-24%	91%	104%	102%	100%	-38%	TGI (KM12 [10]): 4.93 µM; GI50 (CCRF-CEM): 2.18 µM; CC50 (OVCAR-3): > 100 µM; TGI (UO-31): 4.55 µM; KSV (Calf thymus DNA): 0.74 10^4/M; growth at 0.1 µM (HL-60 [11]): 113%; CC50 (HCT-15 [12]): > 100 µM; growth at 10 µM (786-0): 4%; TGI (HL-60 [13]): 6.65 µM; growth at 1 µM (SK-OV-3): 100%; growth at 0.1 µM (LOX IMVI): 94%; growth at 1 µM (CAKI-1): 71%; growth at 0.01 µM (Malme-3M): 92%; growth at 100 µM (SK-MEL-2): -33%; growth at 100 µM (M14): 6%
COc1ccc(-c2cn3ccnc3c(-c3ccc4ncn(C5CCCCC5)c4c3)n2)cc1	3.2 µM	99%	> 100 µM	86%	> 100 µM	101%	> 100 µM	-6%	48%	104%	> 100 µM	23%	19%	101%	-22%	90%	97%	97%	100%	-19%	TGI (KM12 [10]): > 100 µM; GI50 (CCRF-CEM): 1.64 µM; CC50 (OVCAR-3): > 100 µM; TGI (UO-31): > 100 µM; KSV (Calf thymus DNA): 0.82 10^4/M; growth at 0.1 µM (HL-60 [11]): 95%; CC50 (HCT-15 [12]): > 100 µM; growth at 10 µM (786-0): -32%; TGI (HL-60 [13]): 5.05 µM; growth at 1 µM (SK-OV-3): 34%; growth at 0.1 µM (LOX IMVI): 92%; growth at 1 µM (CAKI-1): 44%; growth at 0.01 µM (Malme-3M): 100%; growth at 100 µM (SK-MEL-2): 3%; growth at 100 µM (M14): 8%
